Hits are enriched below; roughly 1.5% of the tested compounds scored in any of these assays.
CaV13 FRET inh: Disruptors of the CACNA1D IQ motif to Ca2+-dependent inactivation inhibitor domain association, primary screening, Förster resonance energy transfer in intact living …. HEK cells, CFP/YFP FRET ICDI-IQ, plate reader, 10 min; percent FRET-ratio fall versus neutral wells. inhibition, % at 12.3 µM. hit rate 0.098% among 340,000;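 active = mean replicate inhibition of at least 30% and at least 1% of replicates passing that level; inconclusive = only one of the two criteria is met; inactive = neither criterion is met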
CAL PDZ FP-1: inhibitors of human CAL PDZ peptide binding. Q9HD26. purified CAL PDZ, TMR-peptide fluorescence polarization, 1 h. inhibition, % at 20 µM. hit rate 0.02% among 330,000. AID 504414;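 active = highest replicate inhibition of at least 40%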
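Material – purified CerCALP PDZ construct · Detection – FP readout, S and P plane fluorescence · Measure – percent inhibition from loss of millipolarization · Controls – unlabelled peptide for full inhibition, DMSO wells as neutral · Probe or stimulus – TMR-labelled reporter peptide T*-PRC34 bound in PDZ groove · Times – 1 h at RT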
LANA-H2B inh: blocks KSHV LANA binding to histone H2A/H2B; Q9QR71; cell-free LANA-H2A/H2B peptide, fluorescence polarization; hit rate 0.6% among 320,000; inhibition, % (concentration not given with the values); in the data active = inhibition mostly above about 10%, no sharp cut-off; inactive = mostly below about 6.7%
Target sequence (Q9QR71 whole entry, looked up): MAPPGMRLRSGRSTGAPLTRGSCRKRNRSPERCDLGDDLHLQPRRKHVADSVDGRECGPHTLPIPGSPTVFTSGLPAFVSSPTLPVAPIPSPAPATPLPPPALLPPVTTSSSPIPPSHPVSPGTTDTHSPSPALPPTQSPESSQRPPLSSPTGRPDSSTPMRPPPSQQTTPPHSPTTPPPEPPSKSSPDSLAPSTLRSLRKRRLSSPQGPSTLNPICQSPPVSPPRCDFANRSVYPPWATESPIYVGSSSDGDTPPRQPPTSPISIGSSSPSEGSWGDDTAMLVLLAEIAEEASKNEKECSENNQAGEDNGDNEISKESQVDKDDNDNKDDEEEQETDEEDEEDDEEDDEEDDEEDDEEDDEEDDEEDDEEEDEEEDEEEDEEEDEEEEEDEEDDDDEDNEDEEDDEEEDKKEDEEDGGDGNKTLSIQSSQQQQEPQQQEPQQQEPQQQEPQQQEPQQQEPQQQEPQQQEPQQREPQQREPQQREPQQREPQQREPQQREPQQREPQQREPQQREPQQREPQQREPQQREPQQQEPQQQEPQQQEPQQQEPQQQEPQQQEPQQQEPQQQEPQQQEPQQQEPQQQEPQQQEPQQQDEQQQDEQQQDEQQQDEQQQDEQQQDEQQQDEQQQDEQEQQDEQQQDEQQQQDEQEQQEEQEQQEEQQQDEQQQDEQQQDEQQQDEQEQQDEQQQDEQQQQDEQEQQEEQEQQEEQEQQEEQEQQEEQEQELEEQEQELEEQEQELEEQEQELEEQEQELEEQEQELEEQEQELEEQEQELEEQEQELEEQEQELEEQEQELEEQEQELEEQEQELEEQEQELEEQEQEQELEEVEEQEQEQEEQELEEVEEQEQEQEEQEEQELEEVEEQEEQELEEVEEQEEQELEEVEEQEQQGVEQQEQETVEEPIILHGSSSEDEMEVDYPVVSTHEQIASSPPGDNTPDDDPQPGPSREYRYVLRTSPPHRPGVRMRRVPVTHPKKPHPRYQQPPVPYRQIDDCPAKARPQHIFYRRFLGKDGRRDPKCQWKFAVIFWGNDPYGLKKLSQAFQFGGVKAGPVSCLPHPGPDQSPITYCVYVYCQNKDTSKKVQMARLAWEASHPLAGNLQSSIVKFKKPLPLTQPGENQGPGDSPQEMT
C-LANA FP: blocks KSHV LANA C-terminal domain binding to DNA. MBP-C-LANA/FAM-LBS DNA binding, fluorescence polarization. inhibition, % at 9 µM. hit rate 0.078% among 340,000;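 active = highest replicate inhibition at or above 60% at 9 µM, even if other replicates fall short; inactive = all replicates below 60% inhibition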
Keap1 Nrf2 FP: inhibitors of human Keap1-Nrf2 protein-protein interaction. Q14145. Keap1 Kelch-Nrf2 peptide fluorescence polarization, 1536-well. inhibition, % at 9.4 µM. hit rate 0.15% among 340,000; in the data active = inhibition above about 12%; inconclusive = no clear call, values can overlap the other calls; inactive = below about 7.3%;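 note: human Keap1 Kelch domain with fluorescein labeled Nrf2 9mer peptide probe; higher means more block of Keap1 binding to Nrf2 peptide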
CAL PDZ FP-2: inhibitors of human CAL PDZ peptide binding | Q9HD26 | purified CAL PDZ, TMR-peptide fluorescence polarization, 1 h | inhibition, % at 24.9 µM | hit rate 0.92% among 300,000 | AID 602252;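 active = mean inhibition of at least 30% with at least half of replicates also reaching 30%; inconclusive = no clear call, values can overlap the other calls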
Keap1 TSA: binders of human Keap1 Kelch domain; shares compounds with Keap1 Nrf2 FP; Keap1 Kelch thermal shift, delta Tm; active compounds read high; max delta Tm, degrees C; hit rate 8% among 400; in the data active = max delta Tm above about 0.48 degrees C
Dye-only ctr: dye artifact in Keap1 thermal shift counter-screen; 140 tested, under 10 active; shares compounds with Keap1 Nrf2 FP; Sypro Orange dye-only thermal melt, no protein, delta Tm; top dose 26 µM; delta Tm, degrees C (test concentration not listed);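 active = at highest dose tested, delta Tm positive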
Large screens that a line does not name were inactive (follow-up assays come after a bar, where shown).

O=C1NC(=O)/C(=C/c2ccccc2Cl)N1	Keap1 Nrf2 FP 112 | Keap1 TSA inactive
O=C1c2cccc3c(O)ccc(c23)C(=O)N1c1ccc(Cl)cc1	LANA-H2B inh 23, Keap1 Nrf2 FP 39 | Keap1 TSA inactive
CCCCOc1ccc(C2OC34CCCCC3C(C#N)(C#N)C2(C#N)C(=N)O4)cc1 (centres undefined)	C-LANA FP 60, Keap1 Nrf2 FP 27 (no result: CaV13 FRET inh) | Keap1 TSA inactive | Dye-only ctr inactive
Cc1ccc(S(=O)(=O)NCc2ccco2)cc1C	none (no result: CaV13 FRET inh)
CCOC(=O)c1c(=O)n(O)c2ccc(OC)cc2[n+]1[O-]	LANA-H2B inh 82, Keap1 Nrf2 FP 19 | Keap1 TSA inactive
COC(=O)Cc1nnn2c1[C@@H](C)[C@@H](c1ccccc1Br)OC[C@H](C)C2	none (no result: CAL PDZ FP-1, LANA-H2B inh, C-LANA FP, Keap1 Nrf2 FP, CAL PDZ FP-2)
O=C1C(=Cc2ccco2)CCC1=Cc1ccco1	C-LANA FP 116, Keap1 Nrf2 FP 20 (no result: LANA-H2B inh) | Keap1 TSA 0.86
Cc1ccc([C@H]2C(C(=O)O)=CC[C@@H](c3ccc(Cl)cc3)N2S(=O)(=O)c2ccc(C)cc2)cc1	none
CC(=O)Nc1cccc(-c2ccnc3c2CC(C)(C(=O)NCC2CC2)O3)c1 (centres undefined)	none (no result: CAL PDZ FP-1, LANA-H2B inh, C-LANA FP, Keap1 Nrf2 FP, CAL PDZ FP-2)
C=CCn1c(SCC(=O)NC2CC2)nnc1-c1ccccn1	none
CCN(CC)c1ccc(/C=N/NC(=O)c2c(Cl)cnn2C)c(O)c1	Keap1 Nrf2 FP 22 | Keap1 TSA inactive
COc1ccc(C(=O)Nc2cccc3ccccc23)cc1	none (no result: CAL PDZ FP-2)
O=C(NCC(c1ccccc1)N1CCCC1)C1CCN(C(=O)Nc2ccccc2)CC1 (centres undefined)	none (no result: LANA-H2B inh)
Cc1cc2nc3c(=O)[nH]c(=O)[nH]c3nc2c([N+](=O)[O-])c1N	C-LANA FP 109, Keap1 Nrf2 FP 89 (no result: LANA-H2B inh) | Keap1 TSA inactive | Dye-only ctr inactive
CCCCc1c(-c2ccccc2OC)ncn1Cc1cccc(F)c1F	none (no result: CAL PDZ FP-1, LANA-H2B inh, C-LANA FP, Keap1 Nrf2 FP, CAL PDZ FP-2)
O=C(CC1SC(N2CCOCC2)=NC1=O)Nc1cccc(C(F)(F)F)c1 (centres undefined)	none
Cc1ccccc1NC(=O)c1sc(NC(=O)C2CC2)nc1C	Keap1 Nrf2 FP 28 (no result: CAL PDZ FP-2) | Keap1 TSA inactive
CC1=CC(=C2N=C(c3ccccc3)OC2=O)C=C(C)O1	Keap1 Nrf2 FP 17 | Keap1 TSA inactive
Nc1nc2c(ncn2[C@@H]2O[C@H](C(=O)N[C@@H](Cc3ccccc3)C(=O)NCC3CCCCC3)[C@@H](O)[C@H]2O)c(=O)[nH]1	none (no result: CAL PDZ FP-1, LANA-H2B inh, C-LANA FP, Keap1 Nrf2 FP, CAL PDZ FP-2)
Oc1ccc2c(c1)OCC1(O)Cc3cc(O)c(O)cc3C21 (centres undefined)	Keap1 Nrf2 FP 18 (no result: CaV13 FRET inh, LANA-H2B inh) | Keap1 TSA inactive
CN(C)CCNc1nc(-c2ccccc2F)c2sccc2n1	none (no result: CAL PDZ FP-1, LANA-H2B inh, C-LANA FP, Keap1 Nrf2 FP, CAL PDZ FP-2)
CC(=O)C1C(c2ccc(F)cc2)c2c(noc2C)CC1(C)O (centres undefined)	Keap1 Nrf2 FP 50 (no result: CAL PDZ FP-2) | Keap1 TSA inactive
COC(=O)CCN(C)CCC(=O)OC	none (no result: CaV13 FRET inh)
CN(CC(=O)Nc1ccc(F)cc1)C(=O)COC(=O)c1ccccc1	none
CC1(C)CC(=O)C2=C(C1)OC1=C(C2)C(=O)CC(C)(C)C1	Keap1 Nrf2 FP 21 | Keap1 TSA inactive
O=C1c2cccc3c(N4CCCCC4)ccc(c23)C(=O)N1c1cccc(O)c1	Keap1 Nrf2 FP 27 | Keap1 TSA inactive | Dye-only ctr inactive
O=C(CN1CCC(n2nnc3cc(C(F)(F)F)ccc32)CC1)Nc1ccc2c(c1)CCC2	none (no result: CaV13 FRET inh)
CC(C)C(NCC(=O)Nc1ccccc1C(=O)NC1CC1)c1ccccc1 (centres undefined)	none (no result: CAL PDZ FP-2)
O=C(OCc1c(F)cccc1Cl)c1cc([N+](=O)[O-])ccc1N1CCOCC1	none (no result: CAL PDZ FP-2)
O=C(NNS(=O)(=O)c1ccc(F)cc1)c1ccc(O)cc1	Keap1 Nrf2 FP 43 (no result: CAL PDZ FP-2) | Keap1 TSA inactive
N=c1c(C(=O)NC2CCCC2)cc2c(=O)n3ccccc3nc2n1Cc1ccccc1	Keap1 Nrf2 FP inconclusive | Keap1 TSA inactive
CN(C)CCNc1ccc2ncn3c4ccc(O)cc4c(=O)c1c23	C-LANA FP 114, Keap1 Nrf2 FP 38 (no result: LANA-H2B inh) | Keap1 TSA inactive
Cc1ccc(C)c(N2CCN(C(=O)c3cc4ccccn4n3)CC2)c1	LANA-H2B inh 30, Keap1 Nrf2 FP 16 (no result: CaV13 FRET inh) | Keap1 TSA inactive | Dye-only ctr inactive
CCn1nc(-c2ccccc2)c2nc3ccccc3nc21	Keap1 Nrf2 FP 42 | Keap1 TSA inactive | Dye-only ctr inactive
CC(C)(C)c1cccc(N/C(=C\C(=O)c2ccccc2)c2ccccc2)c1	none (no result: CAL PDZ FP-1, LANA-H2B inh, C-LANA FP, Keap1 Nrf2 FP, CAL PDZ FP-2)
Cc1nn(-c2ccccc2)c2c1C(c1ccccc1)C(C#N)=C(N)O2 (centres undefined)	none
O=S(=O)(Nc1ncccn1)c1ccc(NC(=S)NCc2cccnc2)cc1	Keap1 Nrf2 FP 17 | Keap1 TSA inactive
CCN(CC)CCN1C(=O)c2cccc3cc(N)cc(c23)C1=O	Keap1 Nrf2 FP 14 (no result: CAL PDZ FP-1) | Keap1 TSA inactive
COC(=O)c1cccc(NC(=O)NC(=O)c2ccc(Cl)cc2)c1	Keap1 Nrf2 FP 44 (no result: CAL PDZ FP-2) | Keap1 TSA inactive
C[C@H]1CN([C@@H](C)CO)C(=O)CCCn2cc(nn2)CO[C@@H]1CN(C)C(=O)c1ccccc1	none (no result: CAL PDZ FP-1, LANA-H2B inh, C-LANA FP, Keap1 Nrf2 FP, CAL PDZ FP-2)
CCn1ncc(C2=NOC(C(=O)Nc3ccc(C)cc3)C2)c1C (centres undefined)	none
NC(Cc1ccc(C(F)(F)F)cc1)c1csc(Nc2ccc(S(N)(=O)=O)cc2)n1 (centres undefined)	none (no result: CAL PDZ FP-1, LANA-H2B inh, C-LANA FP, Keap1 Nrf2 FP, CAL PDZ FP-2)
CCc1ccc(C(=O)NNC(=O)c2n[nH]c(=O)c3ccccc23)cc1	none
Cc1cc2c(c(=O)o1)[C@@]1(C(=O)N(C)c3ccc([N+](=O)[O-])cc31)C1=C(CCCC1=O)O2	none (no result: CAL PDZ FP-1, LANA-H2B inh, C-LANA FP, Keap1 Nrf2 FP, CAL PDZ FP-2)
CCN1CCN(C(=O)c2c(-c3c(Cl)cccc3Cl)noc2C)CC1	none
COC(=O)c1cc(C)nc2c1c(C)nn2-c1ccccc1	Keap1 Nrf2 FP 44 (no result: CAL PDZ FP-2) | Keap1 TSA inactive | Dye-only ctr inactive
O=C(/C=C/c1ccc(F)cc1)N1CCCN(C(=O)/C=C/c2ccc(F)cc2)CC1	none
O=C(Cc1ccc(S(=O)(=O)N2CCCC2)s1)Nc1nc2c(s1)CCCC2	Keap1 Nrf2 FP 13 (no result: CAL PDZ FP-1) | Keap1 TSA inactive | Dye-only ctr inactive
O=C(OCCN1C(=O)c2cccc3c(N4CCOCC4)ccc(c23)C1=O)c1ccc(Cl)cc1Cl	LANA-H2B inh 30, C-LANA FP 63, Keap1 Nrf2 FP 43 | Keap1 TSA inactive | Dye-only ctr inactive
CCN1CC=C2C(C1)C(c1ccc(Cl)s1)C(C#N)=C(N)C2(C#N)C#N (centres undefined)	Keap1 Nrf2 FP 21 | Keap1 TSA inactive
COCc1cc(N2CCN(C(=O)OC(C)(C)C)C[C@@H]2C)ccc1N1CC[C@@H](O)C1	none (no result: CAL PDZ FP-1, LANA-H2B inh, C-LANA FP, Keap1 Nrf2 FP, CAL PDZ FP-2)

Screens: PubChem, Broad Institute
